From PubChem BioAssay
The source made the active and inactive calls.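 Rule for the calls, unless noted: active = viability at or under a set limit in both replicates, limit being median viability minus 3 SD (cut at about 48% in these data, passing the limit was not always enough); inconclusive = at or under the limit in just one replicate; inactive = at or above the limit in both replicates.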

What was measured:
[1] = Her2 expression decrease, cell viability multiplex – SKBR3 breast tumor cells, AlphaScreen, ATP viability, primary screen (AID 461;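 active = Her2 level under about 52% in both replicate screens, with viability over 70% of control, limit read from the data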;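 for Her2 level: lower value means less Her2 protein in the cells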;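 for viability: percent of carrier control wells set as 100% viability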); settings: SKBR3 Her2 protein level, 18-24 h, measured here: SKBR3 viability, ATP luminescence, at 10 µM
[2] = target: Receptor tyrosine-protein kinase erbB-2 (Homo sapiens) (UniProt P04626); experiment: as above; settings: 18-24 h, at 10 µM, stronger effect = lower value
Sequence of Receptor tyrosine-protein kinase erbB-2 (Homo sapiens) (P04626 whole entry, looked up): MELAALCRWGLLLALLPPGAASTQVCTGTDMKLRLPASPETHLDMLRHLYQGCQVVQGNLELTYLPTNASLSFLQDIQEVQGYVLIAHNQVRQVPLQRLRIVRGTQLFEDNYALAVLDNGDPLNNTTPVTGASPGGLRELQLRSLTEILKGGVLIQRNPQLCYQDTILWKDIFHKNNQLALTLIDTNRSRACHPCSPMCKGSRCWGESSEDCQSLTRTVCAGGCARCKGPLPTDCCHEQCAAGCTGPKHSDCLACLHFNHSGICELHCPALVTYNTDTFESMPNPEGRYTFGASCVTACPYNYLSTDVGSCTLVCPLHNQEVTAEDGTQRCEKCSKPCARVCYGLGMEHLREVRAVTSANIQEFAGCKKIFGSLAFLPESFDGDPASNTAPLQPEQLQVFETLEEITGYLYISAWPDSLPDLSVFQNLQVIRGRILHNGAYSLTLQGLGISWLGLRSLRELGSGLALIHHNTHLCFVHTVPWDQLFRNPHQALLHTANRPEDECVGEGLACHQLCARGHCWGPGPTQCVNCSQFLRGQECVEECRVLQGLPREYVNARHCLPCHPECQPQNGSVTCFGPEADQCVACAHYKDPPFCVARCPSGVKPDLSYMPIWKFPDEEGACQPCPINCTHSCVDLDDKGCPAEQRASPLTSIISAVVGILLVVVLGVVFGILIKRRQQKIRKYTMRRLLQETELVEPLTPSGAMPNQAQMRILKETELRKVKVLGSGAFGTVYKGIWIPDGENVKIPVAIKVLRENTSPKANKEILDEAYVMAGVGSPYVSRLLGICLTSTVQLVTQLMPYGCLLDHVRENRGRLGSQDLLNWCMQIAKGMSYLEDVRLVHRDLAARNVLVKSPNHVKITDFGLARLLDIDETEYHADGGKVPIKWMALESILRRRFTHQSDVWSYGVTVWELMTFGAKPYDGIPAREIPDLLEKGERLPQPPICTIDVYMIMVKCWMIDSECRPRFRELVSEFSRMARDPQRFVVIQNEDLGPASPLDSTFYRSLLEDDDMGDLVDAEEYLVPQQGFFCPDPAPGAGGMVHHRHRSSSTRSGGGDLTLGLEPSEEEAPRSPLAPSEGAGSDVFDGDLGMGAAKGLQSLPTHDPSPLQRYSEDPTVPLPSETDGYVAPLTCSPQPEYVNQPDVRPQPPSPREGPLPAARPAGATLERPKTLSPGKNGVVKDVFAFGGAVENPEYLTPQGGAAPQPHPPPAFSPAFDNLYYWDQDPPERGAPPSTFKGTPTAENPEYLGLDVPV

[3] = reduced viability of SK-BR-3 breast cancer cells – cell-based, 24 h, human, pilot screen (AID 572;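 active = viability at or below 10% of carrier control in both of two separate runs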;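 note: compound exposure lasted between 18 and 24 h rather than exactly 24 h; 100% = carrier-treated control wells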); settings: SK-BR-3 viability, CellTiter-Glo luminescence, at 10 µM, stronger effect = lower value
[4] = HUVEC growth inhibition – cell-based, human, primary screen (AID 575;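 active = viability at or below 30% in both replicate assays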;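 note: 100% = median of untreated cell wells with 0.1% DMSO on each plate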); settings: HUVEC proliferation, CellTiter-Glo luminescence, 72 h; at 10 µM; stronger effect = lower value
Procedure, shortened: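 Assay system: Primary human umbilical vein endothelial cells | Quantity: 1250 cells per well | Medium: Supplemented EBM, 2% fetal bovine serum | Detection: CellTiter-Glo luminescence measuring cellular ATP | Read-out: % viability vs DMSO wells | Plate: Collagen-coated 384-well format | Times: 72 h exposure, 37 °C, 5% CO2, 30 min RT equilibration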

[5] = H69AR cell proliferation blockers – human, duplicate replicates, primary screen (AID 580); settings: H69AR lung tumor cells viability, ATP luminescence, 72 h; at 10 µM; stronger effect = lower value;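 note: 100% = mean luminescence of untreated wells and 0% = no signal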
[6] = MRP1 drug-resistance reversers in H69AR cells – cell-based, doxorubicin co-treatment, pilot screen (AID 601;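 active = viability loss from added drug above about 55%, and viability with drug at most 40%, in both replicates, limit read from the data, passing the limit was not always enough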); settings: CellTiter-Glo, 72 h, at 10 µM; for differential viability (reversal): stronger effect = higher value
[7] = yeast transport mutant growth inhibition pilot in 384-well plates, post-Golgi transport modulator project (AID 636; in the data active = inhibition above about 31%); settings: absorbance 615 nm, about 18 h, stronger effect = higher value
[8] = growth suppression of yeast trafficking mutant, preliminary HTS, modulators of trafficking downstream of Golgi apparatus project, 1536-format plate, OD 615 nm (AID 637; in the data active = inhibition above about 30%); settings: yeast transport mutant growth, absorbance 615 nm, 18 h; stronger effect = higher value
[9] = H69AR cells + 2 uM doxorubicin, measured here: viability with 2 uM doxorubicin, stronger effect = lower value
[10] = H69AR cells, compound alone cytotoxicity

In the case of COc1ccc(N2CCN(CCCNC(=O)C3(S(=O)(=O)c4ccc(Cl)cc4)CC3)CC2)cc1, the viability [1] is reported as 87.5%, the Her2 level [2] is reported as 96.5% (inactive) and the viability [3] is reported as 87.5% (inactive). The viability [4] was 87.2% (inactive), the viability [5] was 83.1% (inactive) and the differential viability (reversal) ([6]; H69AR cells + 2 uM doxorubicin) was -13.1% (inactive). For the same compound, the viability [6, 9] was 96.1%, the viability [6, 10] was 83.1% and the inhibition [7] was -0.65% (inactive). The inhibition [8] was -2.54% (inactive).

In the case of Cc1cccc(C)c1NC(=O)CS(=O)CC(=O)NC1CCCc2ccccc21 (stereo not given), the viability [1] is reported as 96.5%, the Her2 level [2] is reported as 82.5% (inactive) and the viability [3] is reported as 96.5% (inactive). For the same compound, the viability [4] was 103% (inactive), the viability [5] was 88.7% (inactive) and the differential viability (reversal) ([6]; H69AR cells + 2 uM doxorubicin) was -3.62% (inactive). The viability [6, 9] was 92.3%, the viability [6, 10] was 88.7% and the inhibition [7] was -6.8% (inactive). For the same compound, the inhibition [8] was -4.59% (inactive).

For COc1ccccc1CN1CCCC(C(=O)N(C)Cc2ccccc2)C1 (stereo not given), the viability [1] was 70%, the Her2 level [2] was 116% (inactive) and the viability [3] was 70% (inactive). For the same compound, the viability [4] was 99.1% (inactive), the viability [5] was 81.1% (inactive) and the differential viability (reversal) ([6]; H69AR cells + 2 uM doxorubicin) was 3.71% (inactive). For the same compound, the viability [6, 9] was 77.4%, the viability [6, 10] was 81.1% and the inhibition [7] was -0.77% (inactive). For the same compound, the inhibition [8] was 5% (inactive).

With CCOC(=O)c1c(NC(=O)c2nn(CC)cc2Br)c(C#N)cn1-c1ccccc1 the viability [1] was 78%, the Her2 level [2] was 90% (inactive) and the viability [3] was 78% (inactive). For the same compound, the viability [4] was 62.5% (inactive), the viability [5] was 74.8% (inactive) and the differential viability (reversal) ([6]; H69AR cells + 2 uM doxorubicin) was 2.55% (inactive). For the same compound, the viability [6, 9] was 72.2%, the viability [6, 10] was 74.8% and the inhibition [7] was -4.61% (inactive). The inhibition [8] was -6.17% (inactive).

In the case of CSc1nc2c(ccc3ccccc32)o1, the viability [1] is reported as 114%, the Her2 level [2] is reported as 83.5% (inactive) and the viability [3] is reported as 114% (inactive). For the same compound, the viability [4] was 92.4% (inactive), the viability [5] was 90.7% (inactive) and the differential viability (reversal) ([6]; H69AR cells + 2 uM doxorubicin) was 2.83% (inactive). For the same compound, the viability [6, 9] was 87.9%, the viability [6, 10] was 90.7% and the inhibition [7] was -1.32% (inactive). The inhibition [8] was 6.94% (inactive).

For CCOC(=O)C1=C(C)N=c2s/c(=C\c3cccn3C)c(=O)n2C1c1cccc(OC)c1OC (stereo not given), the viability [1] was 89%, the Her2 level [2] was 87% (inactive) and the viability [3] was 89% (inactive). For the same compound, the viability [4] was 75.7% (inactive), the viability [5] was 87.4% (inactive) and the differential viability (reversal) ([6]; H69AR cells + 2 uM doxorubicin) was -1.62% (inactive). The viability [6, 9] was 89%, the viability [6, 10] was 87.4% and the inhibition [7] was -1.56% (inactive). The inhibition [8] was -2.13% (inactive).

In the case of CCCCCCOC(=O)C(C#N)c1nc2ccccc2nc1N1CCCCC1 (stereo not given), the viability [1] is reported as 94%, the Her2 level [2] is reported as 88% (inactive) and the viability [3] is reported as 94% (inactive). For the same compound, the viability [4] was 63.8% (inactive), the viability [5] was 89.1% (inactive) and the differential viability (reversal) ([6]; H69AR cells + 2 uM doxorubicin) was -11.9% (inactive). For the same compound, the viability [6, 9] was 101%, the viability [6, 10] was 89.1% and the inhibition [7] was -2.47% (inactive). The inhibition [8] was -2.33% (inactive).

For COC(=O)C1=C(C)Nc2nnnn2C1c1cccs1 (stereo not given), the viability [1] was 95.5%, the Her2 level [2] was 101% (inactive) and the viability [3] was 95.5% (inactive). The viability [4] was 104% (inactive), the viability [5] was 96.9% (inactive) and the differential viability (reversal) ([6]; H69AR cells + 2 uM doxorubicin) was 3.09% (inactive). The viability [6, 9] was 93.8%, the viability [6, 10] was 96.9% and the inhibition [7] was 2.84% (inactive). For the same compound, the inhibition [8] was 5.71% (inactive).

With O=C(c1ccc(COc2c(F)c(F)c(F)c(F)c2F)o1)N1CCOCC1 the viability [1] was 111%, the Her2 level [2] was 98.5% (inactive) and the viability [3] was 111% (inactive). For the same compound, the viability [4] was 100% (inactive), the viability [5] was 88% (inactive) and the differential viability (reversal) ([6]; H69AR cells + 2 uM doxorubicin) was 7.68% (inactive). For the same compound, the viability [6, 9] was 80.3%, the viability [6, 10] was 88% and the inhibition [7] was -5.81% (inactive). For the same compound, the inhibition [8] was 6.98% (inactive).

In the case of COc1ccc(C2=NOC(C(=O)NCCCN3CCOCC3)C2)cc1 (stereo not given), the viability [1] is reported as 109%, the Her2 level [2] is reported as 100% (inactive) and the viability [3] is reported as 109% (inactive). The viability [4] was 116% (inactive), the viability [5] was 87.3% (inactive) and the differential viability (reversal) ([6]; H69AR cells + 2 uM doxorubicin) was 1.06% (inactive). The viability [6, 9] was 86.2%, the viability [6, 10] was 87.3% and the inhibition [7] was -6.71% (inactive). For the same compound, the inhibition [8] was 9.34% (inactive).

With O=C(NCc1cccnc1)C1c2ccccc2C(=O)N1Cc1ccco1 (stereo not given) the viability [1] was 94.5%, the Her2 level [2] was 91% (inactive) and the viability [3] was 94.5% (inactive). The viability [4] was 92% (inactive), the viability [5] was 92.9% (inactive) and the differential viability (reversal) ([6]; H69AR cells + 2 uM doxorubicin) was 11.6% (inactive). For the same compound, the viability [6, 9] was 81.3%, the viability [6, 10] was 92.9% and the inhibition [7] was -1.56% (inactive). The inhibition [8] was -3.65% (inactive).

In the case of COc1cc(C2c3c(n[nH]c3C)C(=O)N2c2ccc(Br)cc2)ccc1O (stereo not given), the viability [1] is reported as 95%, the Her2 level [2] is reported as 62.5% (inactive) and the viability [3] is reported as 95% (inactive). For the same compound, the viability [4] was 73.9% (inactive), the viability [5] was 87.8% (inactive) and the differential viability (reversal) ([6]; H69AR cells + 2 uM doxorubicin) was 5.68% (inactive). For the same compound, the viability [6, 9] was 82.2%, the viability [6, 10] was 87.8% and the inhibition [7] was -0.13% (inactive). The inhibition [8] was -1% (inactive).

For CCOc1ccccc1NC(=O)N1CCCC1C(=O)Nc1nnc(CC)s1 (stereo not given), the viability [1] was 94%, the Her2 level [2] was 88% (inactive) and the viability [3] was 94% (inactive). The viability [4] was 89.7% (inactive), the viability [5] was 109% (inactive) and the differential viability (reversal) ([6]; H69AR cells + 2 uM doxorubicin) was 20% (inactive). For the same compound, the viability [6, 9] was 88.8%, the viability [6, 10] was 109% and the inhibition [7] was -5.95% (inactive). The inhibition [8] was -0.83% (inactive).

For O=C(N1CCCCCC1)N1CCN(C(=O)N2CCOCC2)CC1, the viability [1] was 105%, the Her2 level [2] was 104% (inactive) and the viability [3] was 105% (inactive). For the same compound, the viability [4] was 94.9% (inactive), the viability [5] was 98.9% (inactive) and the differential viability (reversal) ([6]; H69AR cells + 2 uM doxorubicin) was 5.18% (inactive). For the same compound, the viability [6, 9] was 93.7%, the viability [6, 10] was 98.9% and the inhibition [7] was 0.92% (inactive). The inhibition [8] was -8.55% (inactive).

With COc1ccc(C(=O)Nc2ccc(S(=O)(=O)NC(C)=O)cc2)cc1 the viability [1] was 120%, the Her2 level [2] was 100% (inactive) and the viability [3] was 120% (inactive). The viability [4] was 96.5% (inactive), the viability [5] was 93.1% (inactive) and the differential viability (reversal) ([6]; H69AR cells + 2 uM doxorubicin) was -5.71% (inactive). For the same compound, the viability [6, 9] was 98.8%, the viability [6, 10] was 93.1% and the inhibition [7] was -4.13% (inactive). For the same compound, the inhibition [8] was -2.26% (inactive).
